Assay results published in the EternaBench riboswitch data.

Test system: MS2 coat protein
Assay: apparent Kd, MS2 coat protein; higher = weaker binding; RNA-MaP array
Summary of the method: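 In Tris-HCl pH 7.5 buffer with KCl, MgCl2, BSA, DTT, tRNA and Tween20, with or without input ligand, fluorescently labeled MS2 coat protein at 1.5 nM to 3 μM was incubated at room temperature with designed RNAs. The RNAs had been transcribed on an Illumina sequencing chip from sequenced DNA templates, and incubation ran 0.8–1.5 h at the lowest to 10–20 min at the highest concentrations. Apparent Kd is the median of binding-curve fits for individual clusters. Designs measured on fewer than 10 clusters were excluded.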

[1] = designed as: OFF switch for flavin mononucleotide, no ligand
[2] = ligand present: flavin mononucleotide, designed as: OFF switch for flavin mononucleotide
[3] = designed as: ON switch for flavin mononucleotide, no ligand
[4] = ligand present: flavin mononucleotide, designed as: ON switch for flavin mononucleotide
[5] = ligand present: theophylline, designed as: ON switch for theophylline
[6] = designed as: OFF switch for tryptophan, no ligand
[7] = ligand present: tryptophan, designed as: OFF switch for tryptophan

GAAUUAUGACGUGAUACCAGUGGUCAAUACUGGGAACUUAACAUGAGGAUCACCCAUGUCCACCCUUGGCAGCACGCUGACAAUC
apparent Kd (designed as: OFF switch for theophylline, no ligand): 0.094 µM | apparent Kd (ligand present: theophylline, designed as: OFF switch for theophylline): 0.236 µM

GACAGUUUAUAGGAUAUCGACUCGACUGGGCAUCGAGAAGGAUAAACAUGAGGAUCACCCAUGUGUGGUAGGAA
apparent Kd [1]: 0.0392 µM | apparent Kd [2]: 0.125 µM

GACCAACAUGAGGAUCACCCAUGUCGAGUUGGAAGUUUUACGAGAAGGAUCCUCCUGCCGAGCGGAUAGGAUAUCGAAACGGAC
apparent Kd [1]: 0.0115 µM | apparent Kd [2]: 0.00893 µM

GACGGCUCUAAGGAGGAUAUGGGAAUCAGCACAUGAGGAUCACCCAUGUAAAUGCCUCGGCUGAACCAGAAGGCCUUGGUCAGGAC
apparent Kd [3]: 0.38 µM | apparent Kd [4]: 0.269 µM

GACUAACAUGAGGAUCACCCAUGUGAAGAUACCAGUAAUUUCACCUACCCUUGGCAGCUUUUUUUGAACGGCCUGAAUGCCUUGU
apparent Kd (designed as: ON switch for theophylline, no ligand): 0.0113 µM | apparent Kd [5]: 0.0171 µM

GCAAGGUUUGUAGGAUAUCGCGUGUGAUUGAACAUGAGGAUCACCCAUGUGGAGGUUCCAUUAUCCGAGAAGGACAAGACUCGA
apparent Kd [1]: 0.155 µM | apparent Kd [2]: 0.0842 µM

GCAUGACAUGAGGAUCACCCAUGUGAAUUGUAGGAAGGAUAUAAUACUUGAUCCGCUGUCUUAGAAGGUCCAUAAU
apparent Kd [3]: 0.0286 µM | apparent Kd [4]: 0.0196 µM

GCGAUAGCUGUCAAGGAUAUGAGGCUGACCACAUGAGGAUCACCCAUGUUUACAACAAAAUAGAUUCAGAAGGUGACAACAAGUAG
apparent Kd [3]: 0.0803 µM | apparent Kd [4]: 0.0181 µM

GCUCUCCAAGGAUAUUAGGUGUGUUACAUGAGGAUCACCCAUGUUUUCCAAUGAAUCGUCUAAGAAGGUGGCUAUU
apparent Kd [1]: 0.0143 µM | apparent Kd [2]: 0.0129 µM

GGAAGCCGCUAGAAGGAAUAGCACGGGUGCUAAUUAGGAUAUAGUGUCCCAGCACAUGAGGAUCACCCAUGUAUAACACGAUCC
apparent Kd [3]: 0.0201 µM | apparent Kd [4]: 0.0169 µM

GGAAGCUCCUUGAGACAUGAGGAUCACCCAUGUGCCAUUCCGAGAAGGUAGACUGGACGAGAGGCUAAGGAUAUCGGCGCGCUC
apparent Kd [1]: 0.0167 µM | apparent Kd [2]: 0.0156 µM

GGACUACAUGAGGAUCACCCAUGUUUUUAAGACACAGGAUAUGAUCACCGCGGACAUGUAUCAGAAGGGUGUACAU
apparent Kd [3]: 0.0218 µM | apparent Kd [4]: 0.0101 µM

GGGACCGCAGCGUCAUACAUGAGGAUCACCCAUGUUUUACUAAGAAGGAUUAGGAAAGUAAGCUAAUAGGAUAUUACAAGGACA
apparent Kd [1]: 0.0224 µM | apparent Kd [2]: 0.0156 µM

GGUCAGCAGUCGGCCGCCACUAGUAUACAUGAGGAUCACCCAUGUCCCUUGCGCCUCACCGAUUUUAGGACCGGGACACUGCCUG
apparent Kd [6]: 0.0328 µM | apparent Kd [7]: 0.0293 µM

GGUCCCAUGCGACAGGAUAUUGGAUGCAGCACAUGAGGAUCACCCAUGUAUACAGUUAUGGAUAACAAGAAGGGUCGCUUUGCAUA
apparent Kd [3]: 0.0453 µM | apparent Kd [4]: 0.0152 µM

GUAACACAUGAGGAUCACCCAUGUUCCGAUACCAGUAUUGAAGAUUACCCUUGGCAGCGGGUAGGUCGGAGUGGACGGCCCGAGC
apparent Kd [5]: 0.0261 µM

GUACACUCCACAGGAUAUGGUGUAGACCCUACGCCAGAAGGGUGCGUGGGUACAUGAGGAUCACCCAUGUUAAGUUUACAUACG
apparent Kd [1]: 0.0129 µM | apparent Kd [2]: 0.0155 µM

GUAGAGCUCAUAGGAUAUACUCGACCGGAGGCAGUAGAAGGAUGCGUCAAAUACAUGAGGAUCACCCAUGUGAUGGUAAUCGUC
apparent Kd [1]: 0.0136 µM | apparent Kd [2]: 0.0144 µM

GUAUGGCUCGAGGAUAUGUACGUAGGAGACUAGACAGAAGGCGAUACAUGAGGAUCACCCAUGUCCUAUUAACC
apparent Kd [1]: 0.188 µM | apparent Kd [2]: 0.129 µM

GUCGAAUCCUGAGGAUAUUCAGUGAUGGCUCAGACAUGAGGAUCACCCAUGUUACUCAGUGAGCGGAAGAAGGCAGCCUUCGGG
apparent Kd [3]: 0.163 µM | apparent Kd [4]: 0.131 µM

GUGAAACAUGAGGAUCACCCAUGUCAGGAUAUACUAAUGUCCGCUCGAUUGGACCUGUGUAGAAGGGACUGUGA
apparent Kd [1]: 0.0127 µM | apparent Kd [2]: 0.0176 µM

GUGCGCGUAAAAGGAUAUUCGGAUGAUAGAACUCGAAACUACAUGAGGAUCACCCAUGUCAAGAAGAAGAAGGUUUGGCGAAAU
apparent Kd [1]: 0.0571 µM | apparent Kd [2]: 0.0317 µM

GUUACCAUGUCGGCCGCCACUAACAAGGUUAUGGCAAGUCUACACGACAUGAGGAUCACCCAUGUUAGGACCGGGACCCAUACCC
apparent Kd [6]: 0.0134 µM | apparent Kd [7]: 0.014 µM

GUUUUCAAGUCGGCCGCCACUGAUACAAUCCUCACCGGUUCACAUGAGGAUCACCCAUGUUCGCUCAGGACCGGGACCUUCUGUG
apparent Kd [6]: 0.127 µM | apparent Kd [7]: 0.108 µM

UAAAUCGAAGGAUAUACAUGUACAAGUAUCCGUCAAAGAGCACAUGAGGAUCACCCAUGUAGAAGGUCGACUAA
apparent Kd [1]: 0.0192 µM | apparent Kd [2]: 0.0576 µM

UAACUGGACCAGAAGGGAGCGCGUCGCGCAUCAACAUACAUGAGGAUCACCCAUGUUCGAGAGUCUCAGGAUAUGGCCGGUAUA
apparent Kd [3]: 0.00992 µM | apparent Kd [4]: 0.00791 µM

UAAUCGUAGGCGGCCGCCACUUUUUGGUAGUGUCCAUUGUACACUCACAUGAGGAUCACCCAUGUAAGGACCGGGCCCGCAUCAG
apparent Kd [6]: 0.017 µM | apparent Kd [7]: 0.0167 µM
